Activity calls are given as the source filed them. No cut-off for these calls is given here.

This is an account of results in ChEMBL document CHEMBL4673250, “Analogs of nitrofuran antibiotics are potent GroEL/ES inhibitor pro-drugs” (Bioorg Med Chem, 2020).

For one series, the system named is Staphylococcus aureus. In words: Antibacterial activity against Staphylococcus aureus ATCC 25923 assessed as reduction in bacterial growth by serial dilution method. The series is classed as functional, organism-based.
The next series has as its system Acinetobacter baumannii. In words: Antibacterial activity against Acinetobacter baumannii ATCC 19606 assessed as reduction in bacterial growth by serial dilution method. Conditions: ATCC 19606 = CIP 70.34 = JCM 6841. The series is classed as functional, organism-based.
Another series deals with Pseudomonas aeruginosa. In words: Antibacterial activity against Pseudomonas aeruginosa ATCC 10145 assessed as reduction in bacterial growth by serial dilution method. The series is classed as functional, organism-based.
The next series deals with Enterobacter cloacae. In words: Antibacterial activity against Enterobacter cloacae ATCC 13047 assessed as reduction in bacterial growth by serial dilution method. The series is classed as functional, organism-based.
For series [1], the system named is Escherichia coli. The series is described as follows: Antibacterial activity against Escherichia coli assessed as reduction in bacterial growth by serial dilution method. The series is classed as functional, organism-based. In a few lines: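 Liquid-culture proliferation in media supplemented with physiological free calcium and magnesium; cultures started at OD600 = 0.01, exposed to 8-point 3-fold dilution series (100 μM to 46 nM), grown to mid-log phase (OD600 ~0.4–0.6), then final OD600 read. E. coli strain NEB 5-alpha (DH5α derivative).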

Another series relates to Klebsiella pneumoniae. In words: Antibacterial activity against Klebsiella pneumoniae ATCC 13883 assessed as reduction in bacterial growth by serial dilution method. The series is classed as functional, organism-based.
A further series deals with Enterococcus faecium. The series is described as follows: Antibacterial activity against Enterococcus faecium ATCC 19434 assessed as reduction in bacterial growth by serial dilution method. The series is classed as functional, organism-based.
Series [2] deals with Escherichia coli. In words: Antibacterial activity against Escherichia coli assessed as reduction in bacterial growth measured for 12 day serial passage incubated for 24 hrs by serial dilution method. The series is classed as functional, organism-based. In a few lines:
(§1)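 NEB 5-alpha E. coli (DH5α derivative); 12-day liquid-culture serial passage. Dilute culture (OD600 = 0.01) grown 24 h with inhibitors in dose-response, in duplicate. EC50 taken from OD600 readings. Each day, bacteria were sub-cultured from the well with the highest inhibitor concentration still reaching OD600 > 0.2. Resistant strains were retested in a follow-up 24 h proliferation assay after 4×12 h passages without inhibitor, and were cross-tested against the other inhibitors.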

Series [3] relates to Escherichia coli. In words: Antibacterial activity against Nifuroxazide-resistant Escherichia coli assessed as reduction in bacterial growth measured for 12 day serial passage incubated for 24 hrs by serial dilution method. The series is classed as functional, organism-based. The method in brief:
as §1

Series [4] has as its system Escherichia coli. In words: Antibacterial activity against Nitrofurantoin-resistant Escherichia coli assessed as reduction in bacterial growth measured for 12 day serial passage incubated for 24 hrs by serial dilution method. The series is classed as functional, organism-based. In a few lines:
as §1

For series [5], the system named is Escherichia coli. The series is described as follows: Antibacterial activity against 5-chloro-N-[(5-nitro-2-furyl)methyleneamino]thiophene-2-carboxamide-resistant Escherichia coli assessed as reduction in bacterial growth measured for 12 day serial passage incubated for 24 hrs by serial dilution method. The series is classed as functional, organism-based. The method in brief: as §1

In the next series the test system is FHC. The series is described as follows: Cytotoxicity against human FHC cells assessed as reduction in cell viability incubated for 48 hrs by alamar blue assay. The series is classed as cell-based. In a few lines: (§2)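 Alamar Blue viability: cells grown to ~80–90% confluency, seeded 1,500 per well and cultured 24 h without compound, then compound added for a further 48 h; resazurin reagent added and fluorescence monitored over time.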
(The colour change of resazurin is a common sign of viable cells or microbes.)

For series [6], the target named is T1, E. coli GroEL/ES (Escherichia coli, UniProt P0A6F5). In words: Inhibition of Escherichia coli GroEL/ES-mediated refolding of the denatured malate dehydrogenase. The series is classed as protein-complex assay. In a few lines:
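E. coli GroEL/ES-mediated refolding of denatured MDH as the reporter enzyme. IC50 values are averages from at least four replicates. […] GroEL tetradecamer is present at 50 nM during the refolding cycle. DMSO serves as the negative control.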

Series [7] in a line: Cytotoxicity against human FHs74Int cells assessed as reduction in cell viability incubated for 48 hrs by alamar blue assay. The series is classed as cell-based. In a few lines:
as §2

For series [8], the system named is Escherichia coli. The series is described as follows: Antibacterial activity against Escherichia coli harbouring NfsA and NfsB mutant assessed as reduction in bacterial growth measured for 12 day serial passage incubated for 24 hrs by serial dilution method. The series is classed as functional, organism-based. The method in brief: as §1
Series [9] has as its target T1, E. coli GroEL/ES. The series is described as follows: Inhibition of Escherichia coli GroEL/ES-mediated refolding of the denatured malate dehydrogenase in presence of Escherichia coli type 1 NfsB nitroreductase. The series is classed as protein-complex assay. In a few lines:
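GroEL/ES-dMDH refolding with 10 µg/mL E. coli NfsB added to the initial GroEL/ES-dMDH mix. After compound stamping, NADH (2.4 mM stock) is added and the mix is incubated 10 min at 37°C to bioactivate nitrofurans. Compounds during the refolding cycle span 83 µM to 38 nM (3-fold series).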

Series [10] in a line: Selectivity index, ratio of CC50 for human FHs 74 cells to EC50 for Escherichia coli. The series is classed as toxicity. Conditions: read-out: Ratio CC50/EC50.
Series [11] is described as follows: Selectivity index, ratio of CC50 for human FHC cells to EC50 for Escherichia coli. The series is classed as toxicity. The following applies: read-out: Ratio CC50/EC50.

T1 sequence (P0A6F5 whole entry, looked up): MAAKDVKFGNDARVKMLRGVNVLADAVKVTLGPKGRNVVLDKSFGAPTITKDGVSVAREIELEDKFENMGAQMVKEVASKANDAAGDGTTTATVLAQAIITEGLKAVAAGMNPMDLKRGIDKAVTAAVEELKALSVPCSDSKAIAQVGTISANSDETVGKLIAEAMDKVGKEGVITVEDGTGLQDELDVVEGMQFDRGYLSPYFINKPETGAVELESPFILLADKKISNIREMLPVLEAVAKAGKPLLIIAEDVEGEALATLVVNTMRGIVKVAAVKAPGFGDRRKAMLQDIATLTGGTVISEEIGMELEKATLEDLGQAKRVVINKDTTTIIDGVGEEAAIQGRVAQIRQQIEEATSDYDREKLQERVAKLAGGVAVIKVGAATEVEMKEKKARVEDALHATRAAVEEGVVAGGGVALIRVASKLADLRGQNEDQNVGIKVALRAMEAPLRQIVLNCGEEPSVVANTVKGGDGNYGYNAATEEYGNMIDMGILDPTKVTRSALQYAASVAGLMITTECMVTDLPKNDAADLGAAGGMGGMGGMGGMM

For the compound `O=[N+]([O-])c1ccc(O)c2ncccc12` [NITROXOLINE], the EC50 with Staphylococcus aureus turned out to be 9.5 µM; with Acinetobacter baumannii, 2.5 µM; in the series with Pseudomonas aeruginosa, 99 µM; with Enterobacter cloacae, 6.6 µM; in the series on Escherichia coli [1], 4 µM; with Klebsiella pneumoniae it was 2.8 µM. The EC50 in the series with Enterococcus faecium was determined as 18 µM.

Turning to `O=C1CN(/N=C/c2ccc([N+](=O)[O-])o2)C(=O)N1` [NITROFURANTOIN], the EC50 in the series with Staphylococcus aureus was 27 µM; in the series on Escherichia coli [2], 20 µM; in the series with Acinetobacter baumannii, > 100 µM; with Pseudomonas aeruginosa it was > 100 µM; in the series on Enterobacter cloacae, 36 µM; in the series on Escherichia coli [1], 0.69 µM. In addition, the values for the concentration giving a half-maximal response (EC50) in the series on Klebsiella pneumoniae and in the series with Enterococcus faecium were 40 µM and 38 µM, respectively. Further, the result in the series on Escherichia coli [3], in the series with Escherichia coli [4], in the series with Escherichia coli [5] and in the series on Escherichia coli [8] was inactive. Further, the CC50 (in the series with FHC; in series [7]) was > 100 µM in each case. The IC50 at E. coli GroEL/ES [6] was > 100 µM; on E. coli GroEL/ES [9], 84 µM.

Regarding `O=C(N/N=C/c1ccc([N+](=O)[O-])o1)c1ccc(Cl)s1`, the figures for the selectivity ratio in [10] and in series [11] were 190 and 119, respectively. Further, the EC50 is 3 µM with Staphylococcus aureus; 20 µM in the series with Escherichia coli [2]; 72 µM in the series on Acinetobacter baumannii; > 100 µM in the series on Pseudomonas aeruginosa; 49 µM in the series on Enterobacter cloacae; 0.45 µM with Escherichia coli [1]. The concentration for a half-maximal effect (EC50) was found to be 19 µM in the series with Klebsiella pneumoniae and 12 µM with Enterococcus faecium. Moreover, the outcome in the series with Escherichia coli [3] and in the series on Escherichia coli [4] was Active. Further, the result in the series with Escherichia coli [5] and in the series with Escherichia coli [8] was inactive. The values for the cytotoxic concentration (CC50) (in the series with FHC; in series [7]) were 53 µM and 85 µM, respectively. Besides, the figures for the IC50 against E. coli GroEL/ES [6] and at E. coli GroEL/ES [9] were 88 µM and 3.2 µM, respectively.

For `COc1ccc(C(=O)N/N=C/c2ccc([N+](=O)[O-])o2)cc1`, the selectivity ratio in [10] was determined as 40. The EC50 in the series on Staphylococcus aureus was 8.1 µM; in the series on Acinetobacter baumannii, > 100 µM; with Pseudomonas aeruginosa it was > 100 µM; in the series on Enterobacter cloacae, > 100 µM; in the series with Escherichia coli [1], 1.9 µM; in the series with Klebsiella pneumoniae, > 100 µM. Further, the EC50 with Enterococcus faecium was determined as 22 µM. Moreover, the figures for the CC50 (in the series with FHC; in [7]) were > 100 µM and 75 µM, respectively. For the same compound, the results for the IC50 on E. coli GroEL/ES [6] and on E. coli GroEL/ES [9] were 69 µM and 10 µM, respectively.

For `O=C(N/N=C/c1ccc([N+](=O)[O-])o1)c1ccncc1`, the selectivity ratio is 38 in series [10] and 26 in series [11]. Besides, the EC50 was 9.5 µM with Staphylococcus aureus; 54 µM in the series on Acinetobacter baumannii; > 100 µM in the series with Pseudomonas aeruginosa; 73 µM in the series on Enterobacter cloacae; 2.4 µM in the series on Escherichia coli [1]; 42 µM in the series on Klebsiella pneumoniae. Also, the EC50 with Enterococcus faecium was 13 µM. Further, the CC50 in the series on FHC stood at 61 µM; in [7] it was 90 µM. Further, the half-inhibitory concentration (IC50) is > 100 µM on E. coli GroEL/ES [6] and 23 µM at E. coli GroEL/ES [9].

In the case of `O=C(N/N=C/c1ccc([N+](=O)[O-])o1)c1cccs1`, the selectivity ratio in series [10] stood at 168; in series [11], 198. The EC50 in the series with Staphylococcus aureus is 7.1 µM; in the series with Acinetobacter baumannii, 82 µM; with Pseudomonas aeruginosa, > 100 µM; in the series on Enterobacter cloacae, 40 µM; in the series on Escherichia coli [1] it was 0.42 µM; in the series with Klebsiella pneumoniae it was 16 µM. In addition, in the series on Enterococcus faecium, the EC50 turned out to be 24 µM. The figures for the CC50 (in the series on FHC; in series [7]) were 83 µM and 71 µM, respectively. Moreover, the concentration for half-maximal inhibition (IC50) against E. coli GroEL/ES [6] is > 100 µM; on E. coli GroEL/ES [9], 7.7 µM.

For the compound `O=C(N/N=C/c1ccc([N+](=O)[O-])o1)c1ccccc1`, the selectivity ratio in series [10] is 45; in [11], > 48. Moreover, the concentration giving a half-maximal response (EC50) with Staphylococcus aureus was 10 µM; with Acinetobacter baumannii, > 100 µM; with Pseudomonas aeruginosa, > 100 µM; with Enterobacter cloacae, > 100 µM; with Escherichia coli [1], 2.1 µM; with Klebsiella pneumoniae, 36 µM. The EC50 in the series on Enterococcus faecium is 31 µM. For the same compound, the CC50 was > 100 µM in the series on FHC and 94 µM in series [7]. Moreover, the IC50 against E. coli GroEL/ES [6] is > 100 µM; at E. coli GroEL/ES [9] it was 12 µM.

Take `CN(C)c1ccc(C(=O)N/N=C/c2ccc([N+](=O)[O-])o2)cc1`: the selectivity ratio in [10] is 9.3; in series [11], > 10. The EC50 in the series on Staphylococcus aureus is 34 µM; in the series with Acinetobacter baumannii, > 100 µM; in the series on Pseudomonas aeruginosa it was > 100 µM; with Enterobacter cloacae, > 100 µM; with Escherichia coli [1] it was 10 µM; with Klebsiella pneumoniae it was > 100 µM. Besides, in the series with Enterococcus faecium, the EC50 was > 100 µM. The CC50 with FHC is > 100 µM; in [7] it was 93 µM. The IC50 against E. coli GroEL/ES [6] came to 26 µM; at E. coli GroEL/ES [9] it was 12 µM.

Consider `O=C(N/N=C/c1ccc([N+](=O)[O-])o1)c1ccc(O)cc1` [NIFUROXAZIDE], for which the selectivity ratio in [10] came to 91; in series [11], 70. The EC50 with Staphylococcus aureus is 16 µM; with Escherichia coli [2], 20 µM; in the series on Acinetobacter baumannii, > 100 µM; with Pseudomonas aeruginosa, > 100 µM; in the series with Enterobacter cloacae it was 54 µM; in the series with Escherichia coli [1], 0.87 µM. In addition, the EC50 in the series on Klebsiella pneumoniae turned out to be 37 µM; in the series on Enterococcus faecium it was 8.1 µM. Besides, the outcome with Escherichia coli [3], in the series with Escherichia coli [4] and in the series with Escherichia coli [5] was Active. Besides, the CC50 came out at 61 µM in the series with FHC and 79 µM in [7]. The 50% inhibitory concentration (IC50) against E. coli GroEL/ES [6] is > 100 µM; at E. coli GroEL/ES [9] it was 19 µM. For the same compound, in the series with Escherichia coli [8], the outcome was inactive.

Broadly, the EC50 is the concentration at which the effect is half-maximal. A word on the CC50: it is the concentration that lowers cell viability or growth by half. By IC50 is commonly meant the concentration that gives 50% inhibition.
